# Sampled rows, rich in hits. Any-hit rate of the full collection: about 4.9%.
# STAT1 act – STAT1 signaling activation; NIH 3T3 STAT1-luciferase reporter, IFN-gamma, luminescence; 100% = IFN-gamma alone, no compound; activation (% of control), % at 5.5 µM; 2.6% of 200,000 active; AID 932;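 active = activation above the screen-wide mean activation plus 3 SD, cut at about 130% in these data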;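 note: raw ratio to IFN-gamma control signal so 100% means no change and 0% no light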
# STAT3 inh – reduces IL-6 driven STAT3 reporter signal. AID 862. inhibition, % at 5.5 µM. U3A cells, IL-6 STAT3-luciferase reporter, luminescence; host cell line lacks STAT1. 0.89% of 190,000 active;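 active = inhibition above the mean inhibition across all screened compounds plus 3 SD, cut at about 44% in these data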;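 note: 0% = DMSO only wells and 100% = 100 µM nifuroxazide control wells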
# APP 5'UTR act – activates APP 5'UTR luciferase reporter | SH-SY5Y APP 5'UTR luciferase reporter, luminescence; zero percent = DMSO vehicle wells | activation, % at 2 µM | 1% of 190,000 active;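 active = activation above a set limit, based on mean plus 3 SD of controls, cut at about 140% in these data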
# STAT1 blocker – inhibitors of IFN-gamma induced STAT1 signaling | 0.35% of 200,000 active | AID 920 | inhibition, % at 5.5 µM | NIH 3T3 STAT1-luciferase reporter, luminescence;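 active = inhibition above a set limit, the mean inhibition across all tested compounds plus 3 SD, cut at about 34% in these data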;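 note: 0% = IFN-gamma with DMSO and 100% = IFN-gamma with 300 µM nifuroxazide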
# NF-kB expr up – raises NF-kB expression in human neuronal cells; NF-kB reporter expression; hits give high values; fold change at 12.5 µM; AID 1239; 1.6% of 190,000 active; in the data active = fold change above about 3.3
# STAT3 act – activators of IL-6 induced STAT3 signaling; AID 871; U3A cells, IL-6 STAT3-luciferase reporter, luminescence; 100% = signal with IL-6 EC80 alone; activation (% of control), % at 5.6 µM; 0.91% of 190,000 active;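 active = activation above the screen-wide mean of compound activation plus 3 SD, cut at about 130% in these data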;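 note: 0% = background luminescence of wells with medium and substrate only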
#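 Material: human STAT1-deficient U3A cells with stable STAT3-luciferase reporter / Probe or stimulus: IL-6 stimulus at 33 ng/mL final / Schedule: 1 h compound pre-exposure, 6 h IL-6 stimulation, 37 °C / Technique: luminescence / Read-out basis: percent of IL-6-only median luminescence / Control set: IL-6-only high control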
# Numbers without * were called inactive; . = no result shown.
SMILES,STAT1 act,STAT3 inh,APP 5'UTR act,STAT1 blocker,NF-kB expr up,STAT3 act
Clc1ccc(OCc2cn3ccccc3n2)c2ncccc12,145*,2,83,-50,3,102
CC(C)CC(COCc1ccc(C(F)(F)F)cc1)N1CCN(C(=O)c2ccc(C(F)(F)F)cc2)CCC1=O (stereo not drawn),94,0,20,6,3.9*,98
O=C(O)/C=C\C(=O)Nc1ccccc1C#Cc1ccccc1,140*,18,73,-44,6.8*,93
CC(C)OCCCNC(=O)NC(=O)c1ccc(Cl)cc1,95,3,-1,4,1.3,101
N/C(=N\OC(=O)/C=C/c1ccccc1)c1cccnc1,116,4,55,-18,1,102
Cc1cccc(/C(N)=N/OC(=O)c2ccc3c(c2)OCO3)c1,145*,33,192*,-50,4.3*,71
CCCCc1ccc(NC(=S)NCc2ccc(OC)cc2)cc1,103,16,24,-5,1.1,92
CC(C)C(=O)NNc1nc2ccccc2s1,132*,17,28,-35,2,88
Cc1ccc(OC(=O)COc2ccccc2C)c(-n2nc3ccccc3n2)c1,117,8,91,-24,3.8*,95
COc1cc(Cl)cc(/C=C/c2ccc3ccccc3n2)c1OC(C)=O,95,-13,155*,7,1.1,108
CN(Cc1ccc(Cl)s1)C(=O)CCl,84,2,-19,17,0.98,101
CCOc1nc(N2CCOCC2)nc(N2CCOCC2)n1,93,7,21,6,1.1,95
CC(C)c1ccc(C(=O)NN2C(=O)C3CCCCC3C2=O)cc1 (stereo not drawn),144*,17,55,-48,1.6,92
CCOc1ccc(Nc2cc(C)nc3nc(C)nn23)cc1,102,10,8,-2,0.99,91
S=C(NNc1ccc2ccccc2c1)NC1CCCCC1,90,-33,13,11,0.94,130
COc1ccccc1C(=O)Nc1nnc(-c2ccco2)s1,138*,4,145*,-41,3.2,101
Cc1ccc(CCN2C(=O)c3ccccc3C2C(=O)NCc2cccnc2)cc1 (stereo not drawn),84,26,25,17,1.2,84
CSc1nc2ccc3nc(NC(=O)c4cccs4)sc3c2s1,123,16,22,-25,1.2,88
CCOC(=O)N1CCC(N2C(=O)c3ccccc3C2Nc2ccc(S(=O)(=O)N3CCCCC3)cc2)CC1 (stereo not drawn),101,13,1,-2,0.7,94
Cc1cnc(C(=O)Nc2ccc3c(c2)CCC3)cn1,122,37,163*,-24,7.4*,75
COCC(=O)Nc1ccc(OCc2ccccc2)cc1,131*,1,22,-35,1.7,102
O=C(O)CC/C(=N\NC(=O)c1ccccc1Br)c1ccccc1,97,2,4,4,1.1,101
Cc1ccccc1-c1nnc(NC(=O)c2cc3ccccc3oc2=O)s1,103,0,19,-3,1.2,100
Cn1c(-c2ccccc2)cc2c3no[n+]([O-])c3ccc21,130*,6,0,-34,1.5,103
CCc1ccc(NC(=O)c2cnn3ccccc23)cc1,30,98*,135,78*,4*,22
SMILES,STAT1 act,STAT3 inh,APP 5'UTR act,STAT1 blocker,NF-kB expr up,STAT3 act
CC(C)NC(=S)N/N=C/c1cc(Br)ccc1O,101,7,10,-2,0.82,93
COCCN(Cc1nc(C2(c3ccc(C)cc3)CCCC2)no1)C(C)C,99,-3,-7,-1,1.3,107
Cc1ccccc1OCC(=O)Nc1cccc(C(=O)O)c1,12,103*,-68,97*,9*,9
CCN(CC)CCNC(=O)c1cn(-c2ccccc2)nc1-c1cccs1,101,-6,-9,-1,0.87,102
C(=N\Nc1nc2ccccc2[nH]1)/c1ccncc1,128,-3,10,-30,1.1,107
NS(=O)(=O)c1ccc(N/C=C\C(=O)c2ccncc2)cc1,108,-3,-23,-11,1.1,105
CCN=C1NN=C(c2cc(C)n(Cc3ccco3)c2C)CS1,60,82*,20,45*,0.29,34
Cc1cc(C)nc(NC(=O)/C=C/c2ccc3c(c2)OCO3)c1,135*,-1,100,-40,3.3*,99
COc1cc([N+](=O)[O-])ccc1NC(=O)CSc1nc2ccccc2n1-c1ccccc1,96,-24,13,4,4.2*,118
CC(=O)c1sc(NC(=O)c2ccc(C(C)(C)C)cc2)nc1C,130*,29,73,-34,2.8,80
O=C1N(CN2CCN(c3cccc(Cl)c3)CC2)c2ccccc2C12OCCCO2,83,20,-9,18,1.1,88
Cc1ccc(C(=O)NC(=S)Nc2cc(-c3nc4ccccc4s3)ccc2C)cc1,115,-17,120,-17,4*,114
COCCn1c(C)cc(C(=O)CSc2nnc(C)s2)c1C,64,92*,22,39*,1.3,26
O=C(NC1CCCCCCC1)NC1CCCCC1,132*,-17,12,-36,2.7,119
COc1cc(NC(=O)C/C(C)=N/NC(=O)c2cccs2)c(OC)cc1Cl,139*,-17,171*,-41,1.3,117
CC(=O)Nc1ccc(Nc2c([N+](=O)[O-])c(=O)n(-c3ccccc3)c3ccccc23)cc1,95,12,20,3,1.2,92
O=C(CCNc1n[nH]c(=O)[nH]c1=O)N/N=C\c1cccc(OCc2ccccc2)c1,106,11,2,-8,1.1,94
Nc1cc(C(F)(F)F)ccc1-n1cccc1,95,9,12,4,1.4,96
Oc1ccccc1Nc1ncnc2c1oc1ccccc12,110,-66,-3,-11,1.3,158*
COc1ccccc1CNC(=O)C(=O)NCC(c1ccco1)N1CCOCC1 (stereo not drawn),90,15,-5,9,1.1,96
Cc1cccc(NS(=O)(=O)c2cc(C(=O)N3CCc4ccccc4C3)ccc2Cl)c1C,97,1,-9,4,0.37,105
COc1ccc2nc(SCC(=O)/C(C#N)=C(\C)N)[nH]c2c1,141*,-11,121,-46,4.1*,112
Cc1ccc(Cn2c(SC(C)C(N)=O)nc3ccccc3c2=O)cc1 (stereo not drawn),90,4,-9,12,1.4,101
CC1CCCC(C)N1C(=O)CSc1nnc(-c2cccs2)o1 (stereo not drawn),147*,2,98,-51,2.7,101
CCC(C)c1ccc(OCCCCN2CCOCC2)cc1 (stereo not drawn),97,2,.,4,1.3,104
CC(C)CCn1cnc2c(sc3nc4c(cc32)CSC(C)(C)C4)c1=O,118,0,231*,-20,0.99,102

# Screening data as filed in PubChem BioAssay.
